Measurements taken from PubChem BioAssay AID743061 (The Scripps Research Institute Molecular Screening Center, 2013).
“And” between values parts separate entries of the source, which are not always exact repeats. Identical values can stand only once.

These compounds were tested against Methionine--tRNA ligase, mitochondrial (Homo sapiens) (UniProt Q96GW9) (assay: inhibitors of human mitochondrial MetRS, late-stage follow-up, selectivity assay for T. brucei MetRS inhibitor project, biochemical, radioactivity, round 1 (AID 743061;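 also: 0% = DMSO with full reaction and 100% = DMSO wells lacking tRNA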)). Settings: recombinant human mtMetRS, [3H]Met tRNA charging, at 10 µM, stronger effect = higher value.
Summary of the method: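 Material – recombinant human mitochondrial methionyl-tRNA synthetase (MetRS) · Input – 13 nM enzyme · Also added – 240 nM [3H]methionine with bulk E. coli tRNA acceptor · Compound dosing – 10 and 1 µM · Schedule – 15 min preincubation, 1 h reaction, room temperature · Detection – scintillation counts of TCA-precipitated charged tRNA on filters · Benchmarks – high DMSO, low without tRNA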

Structure (SMILES) | inhibition
Cc1ccc(C(=O)NCCc2nc3ccccc3[nH]2)cc1C | 1.68%
CC(=O)c1c[nH]c(C(=O)NCc2cccc(C(F)(F)F)c2)c1 | 43.8%
O=C1[C@@H]2Cc3c([nH]c4ccccc34)C(c3cccc([N+](=O)[O-])c3)N2C(=O)CN1CCCO (stereo not given in full) | 4.46%
Cc1[nH]c2ccc(Br)cc2c(=O)c1CN1CCCCCC1 | -11%
CN1CC(=O)N2C(c3cccc([N+](=O)[O-])c3)c3[nH]c4ccccc4c3C[C@H]2C1=O (stereo not given in full) | 14%
O=C(NCc1nc2ccccc2[nH]1)C1=C[C@@H](c2ccc(Br)cc2)C[C@@H](OCCCCO)O1 | 29%
O=C(Nc1ccc(F)c(Cl)c1)C1CC(=O)n2c(nc3ccccc32)N1 (stereo not given) | 4.32% and 12.5%
O=C(NNC(=O)c1cc(-c2ccc(Cl)c(Cl)c2)nc2ccccc12)Nc1ccccc1 | -11.2%
CCN(CC)C(=O)C(=O)c1cn(CC(=O)Nc2cccc(C(F)(F)F)c2)c2ccccc12 | 40.8%
Cc1cccc(C(=O)NCCc2nc3ccccc3n2CCOc2ccccc2)c1 | 4.57%
CC(=O)N(CCc1ccccc1)C1CC(=O)N(c2ccc(Cl)cc2)C1=O (stereo not given) | -2.95%
CCN(CC)C(=O)C(=O)c1cn(CC(=O)Nc2ccccc2OC)c2ccccc12 | -1.19%
COc1ccc(CNC(=O)CSc2nnc3c(n2)[nH]c2ccc(F)cc23)cc1 | -12%
O=C1CC(NCCc2ccccc2)C(=O)N1c1ccc(Br)cc1 (stereo not given) | 6.62%
Cc1ccc(CNC(=O)CSc2nnc3c(n2)[nH]c2ccc(C)cc23)cc1 | 5.9%
Oc1c(Cl)cc(Cl)cc1CNc1nc2ccccc2[nH]1 | 31.4%
O=C(N/C(=C\c1cccnc1)c1nc2ccccc2[nH]1)c1cccc(Br)c1 | 4.89%
COc1ccc2[nH]c3nc(SCC(=O)Nc4ccc5c(c4)OCO5)nnc3c2c1 | 24.5%

Structure (SMILES) | inhibition
O=C(CSc1nnc2c(n1)[nH]c1ccc(Br)cc12)NCc1ccccc1 | 21.6%
CCOC(=O)N1CCC(Nc2c(Nc3ccc(F)cc3)c(=O)c2=O)CC1 | -4.56%
O=C(Cn1cc(C(=O)C(=O)N2CCOCC2)c2ccccc21)Nc1cccc(C(F)(F)F)c1 | -6.56%
O=C(NNC(=O)c1ccc(-n2cncn2)c([N+](=O)[O-])c1)c1ccc(Cl)cc1 | -21.4%
COc1ccccc1-n1c(SCC(=O)Nc2ccc(Cl)cc2)nc(O)c(Cc2ccccc2)c1=O | -19.7%
COc1cccc(NC(=O)C2CC(=O)n3c(nc4ccccc43)N2)c1 (stereo not given) | 9.79%
COc1ccc(CCN(C(=S)Nc2ccccc2)C2CC(=O)N(c3ccc(Cl)cc3)C2=O)cc1 (stereo not given) | 61.9%
CC(C)(C)[C@@H]1C=C(C(=O)NCc2nc3ccccc3[nH]2)O[C@H](OCc2ccc(CO)cc2)C1 | -5.44%
O=C(CC(=O)Nc1cccc(Cl)c1)NN=Cc1ccccc1 | 9.82%
COc1ccc(NC(=O)C2CC(=O)n3c(nc4ccccc43)N2)cc1 (stereo not given) | -2.5%
COc1cccc(NC(=O)CSc2nnc3c(n2)[nH]c2ccc(C)cc23)c1 | 40.4%
O=C(Cn1cc(C(=O)COc2ccccc2)c2ccccc21)Nc1cccc(C(F)(F)F)c1 | 3.08%
O=C1CC(SCc2nc3ccccc3[nH]2)C(=O)N1c1cccc(Cl)c1 (stereo not given) | -0.68%
CCCCn1c(CCNC(=O)c2ccc(F)cc2)nc2ccccc21 | 5.87%
O=C(NCc1nc2ccccc2[nH]1)C1=C[C@H](C2CC2)C[C@H](OCc2ccc(CO)cc2)O1 | 12.6%
O=C(C(=O)N1CCOCC1)c1cn(CC(=O)N2CCCc3ccccc32)c2ccccc12 | 3.68%
O=C(NCc1nc2ccccc2[nH]1)C1=C[C@H](c2ccc3c(c2)OCO3)C[C@H](OCCCCO)O1 | 10.2%
